Experimental data reported in ChEMBL document CHEMBL4387722.

Legend:
[1] = target: T1, Phosphotyrosine protein phosphatase (Mycobacterium tuberculosis, UniProt A0A045ISB3); assay: Inhibition of Mycobacterium tuberculosis His-tagged PtpB expressed in Escherichia coli Rosetta 2 (DE3) using pNPP as substrate after 30 mins by spectrophotometric method
T1 sequence (A0A045ISB3 whole entry): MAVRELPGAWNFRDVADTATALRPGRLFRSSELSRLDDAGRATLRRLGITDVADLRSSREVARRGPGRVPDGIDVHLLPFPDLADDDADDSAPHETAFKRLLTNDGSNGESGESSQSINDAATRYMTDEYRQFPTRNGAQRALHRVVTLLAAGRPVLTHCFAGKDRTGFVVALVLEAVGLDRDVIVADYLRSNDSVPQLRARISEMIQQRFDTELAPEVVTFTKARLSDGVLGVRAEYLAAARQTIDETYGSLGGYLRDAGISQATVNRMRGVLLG

[2] = target: T2, Tyrosine-protein phosphatase non-receptor type 1 (Homo sapiens, UniProt P18031); assay: Inhibition of human PTPN1 expressed in Escherichia coli Rosetta 2 (DE3) using pNPP as substrate after 45 mins by spectrophotometric method
T2 sequence (P18031 whole entry): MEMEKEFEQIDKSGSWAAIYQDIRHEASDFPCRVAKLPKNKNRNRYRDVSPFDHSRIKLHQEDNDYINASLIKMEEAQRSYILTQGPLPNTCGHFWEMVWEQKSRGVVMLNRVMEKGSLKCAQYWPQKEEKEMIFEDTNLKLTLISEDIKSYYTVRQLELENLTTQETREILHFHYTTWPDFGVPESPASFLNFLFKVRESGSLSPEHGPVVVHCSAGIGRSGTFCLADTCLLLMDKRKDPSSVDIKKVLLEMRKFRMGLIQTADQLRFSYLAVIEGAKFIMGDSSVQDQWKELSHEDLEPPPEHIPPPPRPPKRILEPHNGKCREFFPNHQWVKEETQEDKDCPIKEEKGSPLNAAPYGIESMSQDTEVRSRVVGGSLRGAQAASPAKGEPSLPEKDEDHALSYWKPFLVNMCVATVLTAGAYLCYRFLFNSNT

[3] = target: T3, Tyrosine-protein phosphatase non-receptor type 2 (Homo sapiens, UniProt P17706); assay: Inhibition of human PTPN2 expressed in Escherichia coli Rosetta 2 (DE3) using pNPP as substrate after 45 mins by spectrophotometric method
T3 sequence (P17706 whole entry): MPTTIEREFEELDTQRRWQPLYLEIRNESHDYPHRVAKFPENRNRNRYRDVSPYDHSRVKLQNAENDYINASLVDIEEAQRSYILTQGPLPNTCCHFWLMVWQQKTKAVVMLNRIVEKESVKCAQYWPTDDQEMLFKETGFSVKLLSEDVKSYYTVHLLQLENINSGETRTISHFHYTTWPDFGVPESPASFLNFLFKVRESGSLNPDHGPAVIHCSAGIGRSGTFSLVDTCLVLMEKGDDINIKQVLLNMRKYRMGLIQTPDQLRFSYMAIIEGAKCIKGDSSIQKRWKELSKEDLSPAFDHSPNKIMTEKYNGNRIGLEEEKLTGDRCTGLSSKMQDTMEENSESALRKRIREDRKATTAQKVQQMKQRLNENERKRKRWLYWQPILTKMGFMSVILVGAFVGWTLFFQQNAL

[4] = target: T4, Tyrosine-protein phosphatase non-receptor type 5 (Homo sapiens, UniProt P54829); assay: Inhibition of human PTPN5 expressed in Escherichia coli Rosetta 2 (DE3) using pNPP as substrate after 45 mins by spectrophotometric method
T4 sequence (P54829 whole entry): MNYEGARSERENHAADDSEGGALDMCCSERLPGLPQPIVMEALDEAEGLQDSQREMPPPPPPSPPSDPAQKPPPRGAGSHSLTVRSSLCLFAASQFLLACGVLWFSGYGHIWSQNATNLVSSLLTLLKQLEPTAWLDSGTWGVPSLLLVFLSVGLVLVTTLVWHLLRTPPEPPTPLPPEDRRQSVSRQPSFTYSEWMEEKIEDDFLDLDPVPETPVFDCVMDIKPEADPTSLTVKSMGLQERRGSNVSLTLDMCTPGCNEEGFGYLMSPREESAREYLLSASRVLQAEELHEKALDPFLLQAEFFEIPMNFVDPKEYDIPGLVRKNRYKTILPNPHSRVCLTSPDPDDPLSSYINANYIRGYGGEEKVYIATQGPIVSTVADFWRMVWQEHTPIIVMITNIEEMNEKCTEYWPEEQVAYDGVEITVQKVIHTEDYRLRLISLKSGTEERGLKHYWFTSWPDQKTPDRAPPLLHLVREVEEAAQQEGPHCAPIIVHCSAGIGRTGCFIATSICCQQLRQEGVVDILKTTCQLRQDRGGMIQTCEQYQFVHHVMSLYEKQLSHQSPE

[5] = system: Mycobacterium tuberculosis; assay: Antitubercular activity against Mycobacterium tuberculosis H37Rv after 5 days at 200 uM relative to control; format: functional; details: 120 h
In short: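 M. tuberculosis grown in liquid culture with compound at a fixed 200 μM for 5 days. Growth inhibition expressed as percent of control.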

[6] = system: Mycobacterium tuberculosis; assay: Antitubercular activity against Mycobacterium tuberculosis H37Rv after 5 days; format: functional, organism-based; details: 120 h
[7] = Inhibition of refolded rhodanese (unknown origin) preincubated with Escherichia coli GroEL/GroES for 60 mins by measuring rhodanese enzyme activity followed by compound addition by Fe(SCN)3 dye based spectrometric analysis; set-up: species or system Homo sapiens
[8] = target: T5, Malate dehydrogenase, mitochondrial (Sus scrofa, UniProt P00346); assay: Inhibition of refolded pig heart mitochondrial MDH preincubated with Escherichia coli GroEL/GroES for 45 mins using sodium mesoxalate as substrate followed by compound addition and measured after 20 to 30 mins by spectrometric analysis
T5 sequence (P00346 whole entry): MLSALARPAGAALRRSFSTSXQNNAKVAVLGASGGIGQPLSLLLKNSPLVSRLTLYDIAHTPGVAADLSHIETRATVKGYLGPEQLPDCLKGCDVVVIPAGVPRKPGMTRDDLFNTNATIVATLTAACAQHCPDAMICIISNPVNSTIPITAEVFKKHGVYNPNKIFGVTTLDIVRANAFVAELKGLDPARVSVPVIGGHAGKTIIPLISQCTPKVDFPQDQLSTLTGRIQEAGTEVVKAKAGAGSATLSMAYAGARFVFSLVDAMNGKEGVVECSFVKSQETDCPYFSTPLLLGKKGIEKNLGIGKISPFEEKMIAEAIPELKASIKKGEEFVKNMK

E. coli GroEL/ES [9] = target: T6, E. coli GroEL/ES (Escherichia coli, UniProt P0A6F5); assay: Inhibition of Escherichia coli GroEL expressed in Escherichia coli DH5alpha/Escherichia coli GroES expressed in Escherichia coli BL21 (DE3) assessed as reduction in GroEL/GroES-mediated denatured rhodanese refolding by measuring rhodanese enzyme activity after 45 mins by Fe(SCN)3 dye based spectrometric analysis
E. coli GroEL/ES [10] = target: T6, E. coli GroEL/ES; assay: Inhibition of Escherichia coli GroEL expressed in Escherichia coliDH5alpha/Escherichia coli GroES expressed in Escherichia coli BL21 (DE3) assessed as reduction in GroEL/GroES-mediated denatured pig heart mitochondrial MDH refolding by measuring MDH enzyme activity using sodium mesoxalate as substrate after 20 to 40 mins by spectrometric analysis
HSP60/HSP10 = HSP60/HSP10 (Homo sapiens, UniProt P10809); assay: Inhibition of human HSP60 expressed in Escherichia coli Rosetta 2(DE3)/human HSP10 expressed in Escherichia coli Rosetta 2(DE3) pLysS cells assessed as reduction in HSP60/HSP10-mediated denatured pig heart mitochondrial MDH refolding by measuring MDH enzyme activity using sodium mesoxalate as substrate after 40 to 60 mins by spectrometric analysis
[11] = Cytotoxicity against human THLE3 cells assessed as reduction in cell viability after 48 hrs by Alamar blue assay; format: cell-based
In short: (§1)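 Alamar Blue viability read-out. Human liver (THLE-3) and kidney (HEK 293) cells incubated with compound for 48 h. Tested in dose-response to derive CC50.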

[12] = Cytotoxicity against human HEK293 cells assessed as reduction in cell viability after 48 hrs by Alamar blue assay; format: cell-based; in short: as §1

Sequence of HSP60/HSP10 (P10809 whole entry): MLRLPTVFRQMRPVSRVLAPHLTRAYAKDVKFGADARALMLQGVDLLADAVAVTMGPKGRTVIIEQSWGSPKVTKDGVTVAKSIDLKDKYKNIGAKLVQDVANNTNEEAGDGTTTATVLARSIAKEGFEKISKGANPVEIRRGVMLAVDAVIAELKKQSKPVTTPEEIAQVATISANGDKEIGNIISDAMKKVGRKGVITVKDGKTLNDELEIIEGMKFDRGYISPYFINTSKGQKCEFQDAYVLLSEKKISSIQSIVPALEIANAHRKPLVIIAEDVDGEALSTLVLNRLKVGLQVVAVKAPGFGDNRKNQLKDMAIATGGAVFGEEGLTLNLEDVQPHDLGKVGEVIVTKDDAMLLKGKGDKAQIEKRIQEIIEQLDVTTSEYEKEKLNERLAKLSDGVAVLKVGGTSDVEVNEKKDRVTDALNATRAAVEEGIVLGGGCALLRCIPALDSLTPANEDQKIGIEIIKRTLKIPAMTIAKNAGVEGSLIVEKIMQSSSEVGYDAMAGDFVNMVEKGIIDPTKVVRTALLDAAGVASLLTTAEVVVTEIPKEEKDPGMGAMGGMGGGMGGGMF
Sequence of HSP60/HSP10 (P61604 whole entry, further chain): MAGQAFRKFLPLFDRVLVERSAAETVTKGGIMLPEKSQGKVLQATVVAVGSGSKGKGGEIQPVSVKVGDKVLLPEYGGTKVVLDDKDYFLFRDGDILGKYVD
T6 sequence (P0A6F5 whole entry, looked up): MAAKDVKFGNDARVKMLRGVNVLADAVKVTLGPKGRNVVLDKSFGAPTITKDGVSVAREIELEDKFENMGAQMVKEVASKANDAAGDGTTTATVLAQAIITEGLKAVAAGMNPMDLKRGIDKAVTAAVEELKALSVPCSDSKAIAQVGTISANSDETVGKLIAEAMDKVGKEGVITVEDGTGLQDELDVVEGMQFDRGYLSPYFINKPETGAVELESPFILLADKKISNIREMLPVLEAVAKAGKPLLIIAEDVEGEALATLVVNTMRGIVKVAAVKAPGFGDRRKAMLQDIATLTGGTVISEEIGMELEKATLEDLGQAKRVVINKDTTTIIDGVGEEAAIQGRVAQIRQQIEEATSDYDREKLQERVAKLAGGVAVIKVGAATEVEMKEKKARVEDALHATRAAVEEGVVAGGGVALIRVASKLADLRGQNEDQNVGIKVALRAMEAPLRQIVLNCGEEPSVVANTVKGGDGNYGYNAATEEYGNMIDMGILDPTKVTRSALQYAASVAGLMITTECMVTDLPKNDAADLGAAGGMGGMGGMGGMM

Row | Structure (SMILES) | IC50 [1] | IC50 [2] | IC50 [3] | IC50 [4] | inhibition at 200 µM [5] | EC50 [6] | IC50 [7] | IC50 [8] | IC50 (E. coli GroEL/ES [9]) | IC50 (E. coli GroEL/ES [10]) | IC50 (HSP60/HSP10) | CC50 at 48 h [11] | CC50 at 48 h [12]
1 | O=S(=O)(Nc1ccc(-c2nc3ccccc3o2)cc1)c1cccc(F)c1 | 91 µM | 62 µM | 80 µM | 54 µM | 80% | 185 µM | > 100 µM | > 63 µM | 225 µM | 92 µM | 71 µM | > 100 µM | > 100 µM
2 | O=S(=O)(Nc1ccc(-c2nc3ccccc3o2)cc1)c1ccc(C(F)(F)F)cc1 | 52 µM | 35 µM | 38 µM | 39 µM | 78% | 161 µM | > 100 µM | > 63 µM | 159 µM | 77 µM | 50 µM | 71 µM | 94 µM
3 | O=[N+]([O-])c1cc(S(=O)(=O)Nc2ccc(-c3nc4ccccc4o3)cc2)ccc1Cl | 35 µM | 38 µM | 62 µM | 46 µM | 52% | 193 µM | > 100 µM | > 63 µM | 44 µM | 20 µM | 17 µM | 24 µM | 85 µM
4 | C=Cc1ccc(S(=O)(=O)Nc2ccc(-c3nc4ccccc4o3)cc2)cc1 | 52 µM | 47 µM | 33 µM | 31 µM | 73% | > 200 µM | > 100 µM | > 63 µM | 165 µM | 91 µM | > 100 µM | 82 µM | > 100 µM
5 | O=S(=O)(Nc1ccc(-c2nc3ccccc3o2)cc1)c1cccs1 | 48 µM | > 100 µM | > 100 µM | 93 µM | 68% | > 200 µM | > 100 µM | > 63 µM | 239 µM | > 100 µM | 63 µM | 98 µM | > 100 µM
6 | O=S(=O)(Nc1ccc(-c2nc3ccccc3o2)cc1)c1ccc(F)cc1 | 64 µM | 68 µM | 76 µM | 59 µM | 83% | 144 µM | > 100 µM | > 63 µM | 224 µM | 93 µM | 73 µM | 77 µM | > 100 µM
7 | Cc1ccc(S(=O)(=O)Nc2ccc3oc(-c4ccccc4)nc3c2)cc1 | 68 µM | 48 µM | 49 µM | 39 µM | 87% | 172 µM | > 100 µM | > 63 µM | 157 µM | > 100 µM | > 100 µM | 53 µM | 75 µM
8 | COc1ccc(Cl)cc1S(=O)(=O)Nc1ccc(-c2nc3ccccc3o2)cc1 | 29 µM | 21 µM | 28 µM | 37 µM | 0% |  | > 100 µM | > 63 µM | 83 µM | 59 µM | > 100 µM | 42 µM | 75 µM
9 | COc1ccccc1S(=O)(=O)Nc1ccc2oc(-c3ccccc3)nc2c1 | 67 µM | 37 µM | 34 µM | 38 µM | 3% |  | > 100 µM | > 63 µM | 89 µM | 85 µM | > 100 µM | 29 µM | 41 µM
10 | O=S(=O)(Nc1ccc2oc(-c3ccccc3)nc2c1)c1cccc(O)c1 | 98 µM | > 100 µM | > 100 µM | 72 µM | 3% |  | > 100 µM | > 63 µM | 103 µM | 58 µM | 76 µM | 79 µM | > 100 µM
11 | Cc1cccc(S(=O)(=O)Nc2ccc(-c3nc4ccccc4o3)cc2)c1 | 40 µM | 37 µM | 40 µM | 28 µM | 13% |  | > 100 µM | > 63 µM | 165 µM | 92 µM | > 100 µM | 81 µM | > 100 µM
12 | O=S(=O)(Nc1ccc(-c2nc3ccccc3o2)cc1)c1ccccc1O | 31 µM | 33 µM | 57 µM | 36 µM | 0% |  | > 100 µM | > 63 µM | 126 µM | 83 µM | > 100 µM | 81 µM | > 100 µM
13 | CS(=O)(=O)Nc1ccc(-c2nc3ccccc3o2)cc1 | > 100 µM | > 100 µM | > 100 µM | > 100 µM | 23% |  | > 100 µM | > 63 µM | > 250 µM | > 100 µM | > 100 µM | > 100 µM | > 100 µM
14 | O=S(=O)(Nc1ccc2oc(-c3ccccc3)nc2c1)c1ccc(Cl)c(C(F)(F)F)c1 | 40 µM | 40 µM | 34 µM | 28 µM | 0% |  | > 100 µM | > 63 µM | 132 µM | 92 µM | > 100 µM | 47 µM | 66 µM
